Experimental data of several laboratories.
PTGER4: Prostaglandin E2 receptor EP4 subtype (PTGER4, Homo sapiens, UniProt P35408)
CDK7 with cyclin H: Cyclin-dependent kinase 7, with cyclin H (CDK7, Homo sapiens, UniProt P50613)
Calcitonin-gene-related peptide receptor, CALCRL/RAMP1: Calcitonin-gene-related peptide receptor, CALCRL/RAMP1 (Homo sapiens, UniProt O60894+Q16602)

| SMILES | target | assay | setting | inhibition [%] |
| --- | --- | --- | --- | --- |
| O=C(CSc1nc2nccnc2c(=O)n1CCc1ccccc1)Nc1nccs1 | Phosphatidylinositol 4-phosphate 5-kinase type-1 beta (PIP5K1B, Homo sapiens, UniProt O14986) | enzyme activity, inhibitor | 10 µM | 13 |
| O=C(c1ccc(F)cc1)N(Cc1ccccc1)C1CCCCC1 | PTGER4 | cell-free assay | 10 µM | 6 |
| CCCNc1nc2ccccc2n1Cc1ccc(Cl)cc1 | 5-hydroxytryptamine receptor 1B (HTR1B, Homo sapiens, UniProt P28222) | ligand displacement, radioligand | 10 µM | -13.2 |
| O=C(/C=C/C=C/c1ccc2c(c1)OCO2)N1CCCCC1 | CDK7 with cyclin H | enzyme activity, inhibitor, ADP detection | 10 µM | 39.4 |
| CCN(CC)c1ccc(C2Nc3ccc(C(=O)c4ccccc4)cc3NC3=C2C(=O)CC(C)(C)C3)cc1 (centres unmarked) | PTGER4 | ligand displacement, radioligand | 10 µM | 7 |
| C=C(C)[C@@H](CC=C(C)C)C[C@@]12C[C@@H](CC=C(C)C)C(C)(C)[C@@](CC=C(C)C)(C(=O)C(C(=O)c3ccc(O)c(O)c3)=C1O)C2=O | CDK7 with cyclin H | enzyme activity, inhibitor, ADP detection | 10 µM | 25.8 |
| Ic1cccc2cnccc12 | PTGER4 | ligand displacement, radioligand | 10 µM | -6 |
| O=c1cc(-c2ccccc2)oc2c1ccc1ccccc12 | CDK7 with cyclin H | enzyme activity, inhibitor, ADP detection | 10 µM | 29.9 |
| CN(C)C1CCN(CC#Cc2nn(C3CCCC3)c3nc(NCc4ccccc4)ncc23)C1 (centres unmarked) | Mitogen-activated protein kinase 1 (MAPK1, Homo sapiens, UniProt P28482) | enzyme activity, inhibitor, FRET | 0.1 µM | 2 |
| Oc1cccc(Nc2nc(-c3ccc(F)cc3F)cs2)c1 | Calcitonin-gene-related peptide receptor, CALCRL/RAMP1 | cell-free assay | 10 µM | 3 |
| Cc1ccc(CNC(=O)[C@H](CCc2ccccc2)NC(=O)[C@H](CCc2ccccc2)NC(=O)[C@H](CCc2ccccc2)NC(=O)c2cnc(C)cn2)cc1 | Calpain-1 catalytic subunit (CAPN1, Homo sapiens, UniProt P07384) | enzyme activity, inhibitor | 100 µM | -9 |
| COc1cc(NC(C)=O)c(Cl)cc1C(=O)Nc1nccs1 | Calcitonin-gene-related peptide receptor, CALCRL/RAMP1 | cell-free assay | 10 µM | -1.3 |
| CC(/C=C/C=C(\C)C(=O)O)=C\C=C\C=C(C)\C=C\C=C(/C)C(=O)O | CDK7 with cyclin H | enzyme activity, inhibitor, ADP detection | 10 µM | 38.3 |
| CC(=O)c1nn(CC(=O)N2C[C@H](F)C[C@H]2C(=O)Nc2cccc(Br)n2)c2ccc(-c3cnc(C)nc3)cc12 | Prothrombin (F2, Homo sapiens, UniProt P00734) | enzyme activity, inhibitor | 10 µM | 1.2 |
| O=C(c1ccc(Cl)cc1)N(Cc1ccccc1)C1CCCCC1 | Calcitonin-gene-related peptide receptor, CALCRL/RAMP1 | cell-free assay | 10 µM | -20.2 |
| Nc1nccc(-c2c[nH]c3ccc(Br)cc23)n1 | CDK7 with cyclin H | enzyme activity, inhibitor, ADP detection | 10 µM | -32 |
| CCN(Cc1ccccc1C(F)(F)F)C(=O)C1CCN(S(=O)(=O)c2ccc3[nH]ncc3c2)CC1 | PTGER4 | ligand displacement, radioligand | 10 µM | 33 |
